Compounds with a hit are over-represented: about 2.1% of the library has one in this group of screens.
APJ agonist – activates the human apelin receptor APJ | P35414 | CHO-K1 APJ PathHunter beta-arrestin, luminescence; 0% DMSO wells, 100% apelin | activation, % at 20 µM | 330,000 compounds, 0.11% hits | AID 2520;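 active means activation more than six SD over the plate average, tested at 20 µM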;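 further: 0% = DMSO alone and 100% = apelin-13 at 10 nM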
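Test system – PathHunter CHO-K1 APJ (AGTRL-1) beta-arrestin reporter cells · Input – 1000 cells/well · Compound – single test compound dose, 20 µM final, 1% DMSO · Times – compound stimulation 90 min at 25 °C, detection 60 min · Technique – beta-gal luminescence · Read-out basis – APJ–arrestin association signal · Control set – negative DMSO alone, positive Apelin-13 at 10 nM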
EBI2 antag – antagonists of human EBI2 receptor; EBI2 beta-arrestin recruitment, luminescence, 7a,25-OHC stimulated; inhibition, % at 5 µM; 360,000 compounds, 0.81% hits; AID 651636; in the data active means inhibition above about 38%;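 further: enzyme fragment complementation signal reports receptor beta-arrestin coupling in cells; 0% = agonist plus DMSO wells and 100% = wells without agonist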
CXCR6 inh – blocks human CXCR6 beta-arrestin recruitment | O00574 | CHO-K1 PathHunter CXCR6 beta-arrestin, luminescence | inhibition, % at 20 µM | 360,000 compounds, 0.36% hits | AID 602244; in the data active means inhibition above about 34%, passing the limit was not always enough;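 further: antagonist mode with CXCL16 agonist at 10 nM final; 0% = 10 nM CXCL16 with DMSO and 100% = unstimulated wells without agonist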
Target sequence (O00574 whole entry, looked up): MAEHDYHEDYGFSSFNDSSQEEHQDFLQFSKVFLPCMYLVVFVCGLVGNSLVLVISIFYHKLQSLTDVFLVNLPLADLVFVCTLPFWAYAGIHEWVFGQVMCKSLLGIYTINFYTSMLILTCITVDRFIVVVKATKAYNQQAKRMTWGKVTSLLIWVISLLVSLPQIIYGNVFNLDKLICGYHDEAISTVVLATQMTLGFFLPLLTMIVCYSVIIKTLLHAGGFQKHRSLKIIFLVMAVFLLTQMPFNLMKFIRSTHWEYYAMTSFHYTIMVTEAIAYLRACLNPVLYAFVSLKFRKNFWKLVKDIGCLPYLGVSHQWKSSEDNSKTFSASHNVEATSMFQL
CCR6 antagonist – blocks CCL20-driven beta-arrestin recruitment at human CCR6 | inhibition, % at 20 µM | P51684 | CHO-K1 CCR6 PathHunter beta-arrestin, luminescence, CCL20-stimulated | 340,000 compounds, 0.49% hits;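 active means compounds whose inhibition of the agonist-driven luminescence signal at 20 µM reaches about 50%, limit read from the data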;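 further: cells stimulated with CCL20 at 14 nM final; plate controls were DMSO with CCL20 for no effect and DMSO without agonist for full effect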
Target sequence (P51684 whole entry, looked up): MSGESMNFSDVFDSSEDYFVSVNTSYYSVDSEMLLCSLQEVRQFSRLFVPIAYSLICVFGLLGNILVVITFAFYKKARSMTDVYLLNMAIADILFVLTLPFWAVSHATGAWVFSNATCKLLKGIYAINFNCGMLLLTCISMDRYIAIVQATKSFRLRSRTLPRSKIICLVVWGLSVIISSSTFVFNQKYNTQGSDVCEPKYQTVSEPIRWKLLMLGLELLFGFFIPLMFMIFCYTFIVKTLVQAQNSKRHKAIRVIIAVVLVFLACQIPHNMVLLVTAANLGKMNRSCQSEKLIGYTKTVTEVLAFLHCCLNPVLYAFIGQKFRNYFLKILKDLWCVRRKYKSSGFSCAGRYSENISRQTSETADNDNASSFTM
APJ antagonist – APJ receptor antagonism. P35414. CHO-K1 APJ beta-arrestin complementation, luminescence. inhibition, % at 20 µM. 330,000 compounds, 0.32% hits. AID 2521;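 active means inhibition above about 40% at 20 µM, limit read from the data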;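 further: cells challenged with 10 nM apelin-13 agonist together with compound; plate controls were apelin-13 plus DMSO wells for no effect and DMSO wells lacking apelin-13 for full effect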
m5-HT2A agonist – mouse HTR2A agonism via beta-arrestin recruitment; AID 624169; P35363; 360,000 compounds, 0.66% hits; CHO-K1 mHTR2A beta-arrestin complementation, luminescence; percent of 30 µM serotonin response; activation, % at 7.6 µM;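 active means activation above a run cutoff, the mean activation of all tested compounds plus 3 SD, cut at about 14% in these data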;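 further: 0% = plate median of compound wells and 100% = 30 µM serotonin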
OPRM1 ag – counter-screen for mouse HTR2A agonists: human mu opioid receptor agonists; shares compounds with m5-HT2A agonist; U2OS OPRM1 beta-arrestin PathHunter, luminescence; DMSO 0%, DAMGO 9.3 µM 100%; activation, % at 9.3 µM; 2,300 compounds, 5.3% hits; AID 624380;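 active means mean activation above the mean of DMSO-only wells plus 3 SD, cut at about 0.5% in these data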
HTR2A ag conf – confirmation of mouse HTR2A serotonin receptor agonists; shares compounds with m5-HT2A agonist; CHO-K1 PathHunter beta-arrestin recruitment, luminescence; DMSO 0%, 30 µM serotonin 100%; activation, % at 7.6 µM; 2,300 compounds, 19% hits; AID 624381;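 active means mean activation across triplicates above the hit threshold derived in the original primary screen, cut at about 15% in these data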
* = called active by the depositor; . = not tested or not shown; ! = not confirmed by another sample.

SMILES | APJ agonist | EBI2 antag | CXCR6 inh | CCR6 antagonist | APJ antagonist | m5-HT2A agonist | OPRM1 ag | HTR2A ag conf
CC1(c2cccc(Br)c2)NC(=O)N(CC(=O)Nc2cccnc2Cl)C1=O (stereo unspecified) | -5 | -6 | -1 | 9 | 0 | -2 | . | .
CC1(C)CC(=O)C/C(=N\NC(=S)NCc2ccccc2)C1 | -1 | -4 | 0 | -3 | -5 | 17* | -1 | -5
O=C1c2ccccc2C(=O)N1c1ncccn1 | -5 | -16 | -2 | -11 | 1 | 22* | 0 | 3
O=C(Cn1cccc1C(=O)c1ccccc1)NCCCN1CCc2ccccc2C1 | -1 | 16 | 14 | 27 | 2 | 0 | . | .
CCCn1nc(C(=O)Nc2ccc3nc(N4CCOCC4)sc3c2)ccc1=O | 9 | 1 | -13 | 9 | -12 | 21* | 0 | 0
COc1ccc(Cl)cc1S(=O)(=O)N1CCN=C1C | -24 | 4 | -1 | 13 | 8 | 24* | 0 | -1
Cn1cc(C(=O)c2ccc(Cl)cc2Cl)cc1C(=O)N/N=C(\N)COc1ccc(Cl)cc1 | 3 | 8 | -13 | 6 | -23 | 15* | 0 | -3
Cc1ccc2[nH]c(=O)c(CN(CCO)C(=O)N(C)C)cc2c1 | 7 | -5 | 2 | -13 | 1 | 22* | -1 | -5
CN(C)C(=O)N1CCN(C(=O)c2ccco2)CC1 | -4 | -6 | -1 | 7 | 12 | -3 | . | .
Cc1cc(Br)ccc1SCC(=O)NNC(=O)c1ccco1 | -3 | -5 | -2 | 0 | 6 | 5 | . | .
O=C(O)C1=CCNCC1 | -1 | -5 | 1 | 9 | 0 | 18* | -1 | 2
COc1ccccc1CC(=O)Nc1ccon1 | 2 | 0 | -7 | 0 | 26 | 0 | . | .
CC(=O)Nc1ccc(S(=O)(=O)N2CCC(C(N)=O)(N3CCCCC3)CC2)cc1 | 1 | 5 | -5 | 5 | -12 | 1 | . | .
O=C(O)c1cccc2c1Cc1cc([N+](=O)[O-])ccc1-2 | . | 2 | -4 | 3 | . | 15* | 0 | -1
O=C(c1cc(S(=O)(=O)N2CCCC2)c(Cl)cc1Cl)N1CCCC1 | -1 | 12 | 2 | 6 | 18 | 14 | . | .
CC(C)C[C@@H](CSc1ccc(Br)cc1)N1CCN(CC(C)C)CCC1=O | -6 | 18 | 6 | 16 | -1 | 1 | . | .
CCN1CCCC(OC(=O)c2cc(-c3ccccc3Cl)nc3ccccc23)C1 (stereo unspecified) | -4 | -17 | 10 | 15 | 14 | -2 | . | .
CN(Cc1nc(-c2ccccc2)no1)C(=O)c1ccco1 | -2 | 9 | -5 | 2 | -10 | 16* | 0 | -1
COC(=O)c1cc(=O)n(Cc2cccs2)c(=Nc2ccc(F)cc2)s1 | 0 | 30 | 10 | 30 | 19 | 6 | . | .
COc1ccc(C(=O)Nc2ccc(N3CCN(Cc4ccccc4)CC3)cc2)cc1 | -1 | -8 | -7 | -9 | 8 | -3 | . | .
CCOC(=O)c1ccc(NC(=O)COc2ccc(-n3cnnn3)cc2)cc1 | 0 | -4 | -1 | -14 | -20 | 17* | 0 | 15*
CCOc1ccc(NC(=O)C2CCN(S(=O)(=O)c3c(C)noc3C)CC2)cc1 | 11 | -7 | -8 | 5 | -7 | 0 | . | .
CCOc1ccccc1C1C(C(=O)Nc2ccccc2OC)=C(C)Nc2nc(CCCO)nn21 (stereo unspecified) | -1 | -5 | 8 | 7 | -3 | 30* | -1 | -3
COc1ccc(/C=N/NC(=O)CN(C)S(=O)(=O)c2ccc(NC(C)=O)cc2)cc1 | -1 | -6 | 0 | 5 | -10 | 3 | . | .
CSCCC(c1nc2ccccc2[nH]1)n1c(-c2cc(C(F)(F)F)cc(C(F)(F)F)c2)nc2ccccc21 (stereo unspecified) | . | -3 | . | . | . | 19* | 0.8* | 7
SMILES | APJ agonist | EBI2 antag | CXCR6 inh | CCR6 antagonist | APJ antagonist | m5-HT2A agonist | OPRM1 ag | HTR2A ag conf
O=C(O)c1ccc(COc2ccc3c4c(c(=O)oc3c2)CCC4)o1 | -9 | -2 | -5 | 10 | 3 | -2 | . | .
COc1ccccc1N1CCN(C(=O)/C=C/c2cccc([N+](=O)[O-])c2)CC1 | -1 | 19 | -2 | 7 | -3 | 6 | . | .
COc1ccc(NC(=O)CSc2nc3ccccc3c(=O)n2CCCN2CCC(C)CC2)c(OC)c1 | -3 | 3 | 7 | 26 | 21 | 61* | -1 | 18*
Nc1c(C(=O)NC2CCCC2)c2nc3ccccc3nc2n1/N=C/c1cccnc1 | 5 | 3 | -8 | -8 | -14 | 2 | . | .
Cc1oc2ccc(O)cc2c1C(=O)c1ccc([N+](=O)[O-])cc1 | 10 | -17 | -26 | 2 | -48 | 2 | . | .
COc1ccc(S(=O)(=O)N2CCN(C(=O)c3cc(C)on3)CC2)cc1 | 0 | -13 | -6 | -1 | 2 | -1 | . | .
COc1ccccc1Oc1ccc2c(c1)C(=O)N(c1cccc3ncccc13)C2=O | . | 11 | -1 | 12 | . | -3 | . | .
OCCC1CN(Cc2cn[nH]c2C2CCCCC2)CCN1C1CCCC1 (stereo unspecified) | -1 | -9 | 2 | 4 | 15 | 2 | . | .
CN(C(=O)c1cccc(NC(=O)Cc2ccc(NC(=O)C3CCCN(C(=O)CCc4ccccc4)C3)cc2)c1)C1CC1 (stereo unspecified) | . | -5 | -7 | 7 | . | 16* | 1.1* | -1
CC(NC(=O)Cn1c(=O)oc2cc(S(=O)(=O)N3CCCC3)ccc21)c1ccccc1 (stereo unspecified) | -4 | -2 | 8 | 4 | -54 | 18* | -1 | -5
Oc1ccc(C2CNCCc3c2cc(O)c(O)c3Cl)cc1 (stereo unspecified) | 1 | -6 | 2 | 7 | 10 | 34*! | 0 | 145*
COc1ccc(C=CC(=O)c2ccc3cc(OC)c(OC)cc3c2)cc1OC | . | 3 | 2 | . | . | 17* | -1 | 1
Cc1nc2ccccc2c(=O)n1-c1ccc(NS(=O)(=O)c2ccccc2)cc1 | -3 | -4 | -6 | 14 | -9 | 15* | 0 | -2
CC(=O)C1=C(O)C(=O)N(C)C1c1ccccc1[N+](=O)[O-] (stereo unspecified) | 2 | -16 | -12 | -11 | 1 | -2 | . | .
